We go through 36 sequences from the array DNA melting data of Ke et al. (doi:10.1101/2024.01.08.574731).

The nature of series [1]: melting temperature; fluorescence melt of hairpins on a sequencing array, two-state fit, raised by 9.35 °C to match UV melts. The following applies: sodium 0.088 M. The method, boiled down:
(§1)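 To match UV melts, fitted temperatures were raised by 9.35 °C. These fits were bootstrapped two-state models that gave melting temperature and folding enthalpy, combined by inverse variance over four replicates. The input was normalised Cy3 fluorescence of library hairpins with annealed Cy3 and quencher oligos on a sequenced MiSeq flow cell, imaged in 50 mM Na-HEPES pH 8.0, 25 mM NaCl in 2.5 °C steps up to 60 °C.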

Series [2] is described as follows: folding enthalpy; higher = less favourable; fluorescence melt of hairpins on a sequencing array, two-state fit. The following applies: sodium 0.088 M. The method, boiled down: as §1

Take GGTTACCGAAAGGTACC (((.(((....)))))): in series [1], the Tm was determined as 51 °C. Moreover, the folding enthalpy in series [2] is -20.4 kcal/mol.

As for GGTTACGAAAGTAAACC ((((((....))).))), the Tm in series [1] was determined as 48.8 °C. Also, in series [2], the folding enthalpy was -24.2 kcal/mol.

For GGTTACGAAAGTAACC ((((((....)))))), the Tm in series [1] came out at 67.5 °C. Further, the folding enthalpy in series [2] was -34.7 kcal/mol.

Turning to GGTTACGAAAGTACTACC ((((((....)))..))), the Tm in series [1] is 28.4 °C. In addition, in series [2], the folding enthalpy was -23.2 kcal/mol.

For the sequence GGTTACGAAAGTAGAACC ((((((....)))..))), the Tm in series [1] came to 37.8 °C. Moreover, in series [2], the folding enthalpy is -18.2 kcal/mol.

For GGTTACGAAAGTAGGACC ((((((....)))..))), in series [1], the Tm was 32 °C. Besides, in series [2], the folding enthalpy was -11.5 kcal/mol.

GGTTACGAAAGTATAACC ((((((....)))..))): in series [1], the Tm was 37.2 °C. Moreover, in series [2], the folding enthalpy was -20 kcal/mol.

As for GGTTACGCGAAAGCGACC (((..(((....)))))), in series [1], the Tm was found to be 37.2 °C. In series [2], the folding enthalpy is -12.4 kcal/mol.

Take GGTTACGGAAACGTAACC (((((((....))))))): in series [1], the Tm is 65.4 °C. The folding enthalpy in series [2] is -43 kcal/mol.

With GGTTAGCCGAAAGGCACC (((..(((....)))))), the Tm in series [1] was found to be 41.2 °C. In addition, the folding enthalpy in series [2] was -13.5 kcal/mol.

Regarding GGTTAGGGAAACCCAACC ((((.((....)).)))), in series [1], the Tm stood at 41 °C. In addition, in series [2], the folding enthalpy was -28.6 kcal/mol.

For GGTTAGGGAAACCTAACC (((((((....))))))), in series [1], the Tm was determined as 58.3 °C. Also, the folding enthalpy in series [2] was -46.4 kcal/mol.

As for GGTTAGGGAAACCTAGTC (..((((....))))..), in series [1], the Tm was 28.7 °C. For the same sequence, the folding enthalpy in series [2] is -11.7 kcal/mol.

Turning to GGTTAGGGAAACTTAACC (((((.(....).))))), the Tm in series [1] worked out at 37.6 °C. In series [2], the folding enthalpy is -25.1 kcal/mol.

GGTTAGTCGAAAGACACC (((..(((....)))))): the Tm in series [1] is 35.5 °C. Also, the folding enthalpy in series [2] is -17.2 kcal/mol.

As for GGTTATGAAAATAACC ((((((....)))))), the Tm in series [1] was 50.9 °C. Moreover, in series [2], the folding enthalpy was -31.8 kcal/mol.

GGTTATGGAAACATAGCC ((.((((....)))).)): the Tm in series [1] is 43.8 °C. Also, the folding enthalpy in series [2] was -31.1 kcal/mol.

Take GGTTCAACGAAAGTTACC (((..(((....)))))): the Tm in series [1] is 27.8 °C. Also, the folding enthalpy in series [2] is -14.4 kcal/mol.

For GGTTCCGAAAGGACCACC ((((((....)))..))), the Tm in series [1] turned out to be 44.3 °C. Also, the folding enthalpy in series [2] is -14 kcal/mol.

On to GGTTCCGAAAGGAGACC ((((((....))).))), for which, in series [1], the Tm turned out to be 47.6 °C. Also, the folding enthalpy in series [2] is -23.8 kcal/mol.

As to GGTTCCGCGAAAGCGACC (((..(((....)))))), the Tm in series [1] was determined as 28.4 °C. The folding enthalpy in series [2] was -8.82 kcal/mol.

Consider GGTTCCGGAAACAGAACC (((((.(....).))))), for which the Tm in series [1] came out at 41.1 °C. The folding enthalpy in series [2] is -35.7 kcal/mol.

In the case of GGTTCGACGAAAGTCACC (((..(((....)))))), the Tm in series [1] stood at 24.9 °C. Besides, in series [2], the folding enthalpy is -11.9 kcal/mol.

Turning to GGTTCGGCGAAAGCCACC (((..(((....)))))), the Tm in series [1] amounted to 28.7 °C. Further, the folding enthalpy in series [2] is -9.35 kcal/mol.

With GGTTCTACGAAAGTAACC (((..(((....)))))), in series [1], the Tm came out at 28.2 °C. Further, the folding enthalpy in series [2] was -19.6 kcal/mol.

For GGTTCTCGAAAGAGGACC (((.(((....))).))), the Tm in series [1] amounted to 57.2 °C. Further, the folding enthalpy in series [2] was -42.8 kcal/mol.

Regarding GGTTCTGAAAAGAACC ((((((....)))))), in series [1], the Tm was determined as 59.2 °C. Moreover, the folding enthalpy in series [2] is -33.3 kcal/mol.

With GGTTCTGGAAACAGAGTC (..((((....))))..), the Tm in series [1] was 28.1 °C. The folding enthalpy in series [2] was -11.8 kcal/mol.

On to GGTTGAGCGAAAGCTACC (((..(((....)))))), for which the Tm in series [1] is 42.4 °C. Moreover, the folding enthalpy in series [2] is -13.1 kcal/mol.

On to GGTTGAGGAAACTCGATC (.(.(((....))).).), for which the Tm in series [1] was 29.8 °C. For the same sequence, in series [2], the folding enthalpy is -16.8 kcal/mol.

For the sequence GGTTGATCGAAAGATACC (((..(((....)))))), the Tm in series [1] stood at 25.5 °C. Further, in series [2], the folding enthalpy is -8.74 kcal/mol.

With GGTTGCCGAAAGGCCACC (((.(((....))).))), the Tm in series [1] worked out at 52.6 °C. In addition, the folding enthalpy in series [2] was -26.6 kcal/mol.

As for GGTTGCGAAAGCAGCACC ((((((....)))..))), in series [1], the Tm was 41 °C. The folding enthalpy in series [2] is -12.4 kcal/mol.

For GGTTGCGAAAGCATACC ((((((....))).))), in series [1], the Tm worked out at 51.8 °C. The folding enthalpy in series [2] is -28.7 kcal/mol.

On to GGTTGCGAAAGCATGACC ((((((....)))..))), for which the Tm in series [1] came out at 40.2 °C. Besides, the folding enthalpy in series [2] is -15.7 kcal/mol.

As to GGTTGCGGAAACGCAGTC (..((((....))))..), in series [1], the Tm was found to be 36.1 °C. Besides, in series [2], the folding enthalpy is -12.8 kcal/mol.
